Published values from different studies.
Protocols differ between the studies behind these lines.
Observed: cell growth or viability

| Compound | cell line | technique | time | endpoint | value |
| --- | --- | --- | --- | --- | --- |
| CC[C@H](C)[C@@H]([C@@H](CC(=O)N1CCC[C@H]1[C@H](OC)[C@@H](C)C(=O)N[C@H](C)[C@@H](O)c1ccccc1)OC)N(C)C(=O)[C@@H](NC(=O)[C@H](C(C)C)N(C)C(=O)OCc1ccc(NC(=O)[C@H](C)NC(=O)[C@@H](NC(=O)CCc2cn(CCOCCOCCOCCOCC(=O)NCc3ccc(CN4C(=O)[C@H]5CC(=O)N[C@H](C(=O)O)CC(=O)NCC(=O)N[C@@H](CCCNC(=N)N)C(=O)NC[C@H]4C(=O)N5)cc3)nn2)C(C)C)cc1)C(C)C | M21 | MTT | 72 h | IC50 | 6.94 nM |
| N.N.[Cl][Pt][Cl] | B16-F10 | MTT | – | IC50 | 9380 nM |
| Cc1sc2c(c1C)C(c1ccc(Cl)cc1)=N[C@@H](CC(=O)Nc1ccc(O)cc1)c1nnc(C)n1-2 | MB002 | – | 7 days | IC50 | 12.6 nM |
| N.N.[Cl][Pt][Cl] | M21 | SRB | 48 h | IC50 | 17000 nM |
| N.N.[Cl][Pt][Cl] | CCD 19Lu | – | 24 h | IC50 | > 100000 nM |
| COc1ccc2c(c1)[nH]c1c(C)nccc12 | BT-474 | MTT | 72 h | IC50 | 20200 nM |
| CC[C@@H]1C(=O)N(C)c2cnc(Nc3ccc(C(=O)NC4CCN(C)CC4)cc3OC)nc2N1C1CCCC1 | MB002 | – | 7 days | IC50 | 3.4 nM |
| CC[C@H](C)[C@@H]([C@@H](CC(=O)N1CCC[C@H]1[C@H](OC)[C@@H](C)C(=O)N[C@H](C)[C@@H](O)c1ccccc1)OC)N(C)C(=O)[C@@H](NC(=O)[C@H](C(C)C)N(C)C(=O)CCc1cn(CCOCCOCCOCCOCC(=O)NCc2ccc(CN3C(=O)[C@H]4CC(=O)N[C@H](C(=O)O)CC(=O)NCC(=O)N[C@@H](CCCNC(=N)N)C(=O)NC[C@H]3C(=O)N4)cc2)nn1)C(C)C | M21 | MTT | 72 h | IC50 | 400 nM |
| CC[C@H](Nc1nc(NCc2cnc(C)cc2C)c2ncn(C(C)C)c2n1)[C@@H](C)O | MB002 | – | 7 days | IC50 | 277 nM |
| CN[C@@H]1C[C@H]2O[C@@](C)([C@@H]1OC)n1c3ccccc3c3c4c(c5c6ccccc6n2c5c31)C(=O)NC4 | KB 3-1 | WST-1 | 5 days | Kb | 4 nM |
